pKi: −log10 of the molar value. Activity calls are given as the source filed them. The rule behind the calls is not given here.
Key:
[1] = target: T1, Muscarinic acetylcholine receptor M2 (Rattus norvegicus, UniProt P10980); experiment: Displacement of [3H]-NMS from Sprague-Dawley rat muscarinic M2 receptor in heart
T1 sequence (P10980 whole entry): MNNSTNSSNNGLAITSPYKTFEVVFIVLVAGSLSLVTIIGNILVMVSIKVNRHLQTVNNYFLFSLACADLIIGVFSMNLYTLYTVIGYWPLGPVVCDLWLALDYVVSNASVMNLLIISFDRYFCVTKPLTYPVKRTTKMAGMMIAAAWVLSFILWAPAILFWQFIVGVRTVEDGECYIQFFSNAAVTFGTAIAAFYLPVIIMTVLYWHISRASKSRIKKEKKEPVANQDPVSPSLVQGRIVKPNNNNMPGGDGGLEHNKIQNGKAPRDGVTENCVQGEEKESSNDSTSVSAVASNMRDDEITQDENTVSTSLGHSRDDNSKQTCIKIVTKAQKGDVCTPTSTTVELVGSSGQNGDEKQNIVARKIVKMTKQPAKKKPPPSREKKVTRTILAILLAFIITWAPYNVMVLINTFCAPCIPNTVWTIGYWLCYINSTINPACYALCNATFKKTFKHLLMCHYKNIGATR

[2] = target: Muscarinic acetylcholine receptor M3 (Rattus norvegicus, UniProt P08483); experiment: Displacement of [3H]-NMS from Sprague-Dawley rat muscarinic M3 receptor in submandibular gland
Sequence of Muscarinic acetylcholine receptor M3 (P08483 whole entry): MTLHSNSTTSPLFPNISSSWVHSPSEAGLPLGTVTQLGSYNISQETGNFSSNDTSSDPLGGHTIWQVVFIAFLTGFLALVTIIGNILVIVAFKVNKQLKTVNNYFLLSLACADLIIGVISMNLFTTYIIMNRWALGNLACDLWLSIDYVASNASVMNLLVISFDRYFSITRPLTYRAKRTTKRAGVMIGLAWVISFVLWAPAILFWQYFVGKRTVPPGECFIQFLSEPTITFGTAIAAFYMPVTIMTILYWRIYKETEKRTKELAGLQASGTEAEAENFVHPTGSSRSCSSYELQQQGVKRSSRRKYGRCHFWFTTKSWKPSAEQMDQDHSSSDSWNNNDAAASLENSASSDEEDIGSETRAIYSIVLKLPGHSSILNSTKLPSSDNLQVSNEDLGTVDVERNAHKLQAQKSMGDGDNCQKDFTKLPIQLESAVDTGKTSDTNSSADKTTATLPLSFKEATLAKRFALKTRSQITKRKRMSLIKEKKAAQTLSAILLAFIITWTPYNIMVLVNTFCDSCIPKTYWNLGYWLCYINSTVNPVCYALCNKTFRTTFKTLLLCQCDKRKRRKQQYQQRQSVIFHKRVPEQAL

[3] = target: T2, Muscarinic acetylcholine receptor M1 (Rattus norvegicus, UniProt P08482); experiment: Displacement of [3H]-NMS from Sprague-Dawley rat muscarinic M1 receptor in cortex membrane; type: cell membranes
T2 sequence (P08482 whole entry): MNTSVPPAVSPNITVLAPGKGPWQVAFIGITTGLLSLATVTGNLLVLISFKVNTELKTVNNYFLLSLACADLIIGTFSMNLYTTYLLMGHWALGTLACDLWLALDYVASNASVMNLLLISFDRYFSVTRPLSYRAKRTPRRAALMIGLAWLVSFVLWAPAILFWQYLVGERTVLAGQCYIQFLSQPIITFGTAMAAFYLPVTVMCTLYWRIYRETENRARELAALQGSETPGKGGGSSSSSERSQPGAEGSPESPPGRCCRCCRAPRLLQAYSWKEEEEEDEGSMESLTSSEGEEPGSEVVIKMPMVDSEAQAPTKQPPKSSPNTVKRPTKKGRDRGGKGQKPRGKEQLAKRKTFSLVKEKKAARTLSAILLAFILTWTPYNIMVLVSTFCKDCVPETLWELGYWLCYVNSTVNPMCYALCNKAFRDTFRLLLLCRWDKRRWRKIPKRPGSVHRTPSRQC

Rattus norvegicus [4] = experiment: Bronchodilatory effect in Sprague-Dawley rat assessed as inhibition of CCh-induced bronchoconstriction at 0.5 ug/kg, it after 2 hrs; type: functional
How it was run: (§1)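 Male Sprague-Dawley rats (250–400 g) anaesthetised with pentobarbital sodium (50 mg/kg i.p.), tracheally cannulated, given pancuronium bromide 0.2 mg/kg i.v. Compound given intratracheally at 0.5 μg/kg; CCh 30 μg/kg challenge at 0.25, 0.5, 2 or 24 h post-dose; airway pressure by pressure transducer. Inhibition expressed as mean percentage of control value, n = 3.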

Rattus norvegicus [5] = experiment: Bronchodilatory effect in Sprague-Dawley rat assessed as inhibition of CCh-induced bronchoconstriction at 0.5 ug/kg, it after 24 hrs; type: functional; how it was run: as §1
Rattus norvegicus [6] = experiment: Bronchodilatory effect in Sprague-Dawley rat assessed as inhibition of CCh-induced bronchoconstriction at 0.5 ug/kg, it after 0.5 hrs; type: functional; how it was run: as §1
Rattus norvegicus [7] = experiment: Bronchodilatory effect in Sprague-Dawley rat assessed as inhibition of CCh-induced bronchoconstriction at 0.5 ug/kg, it after 0.25 hrs; type: functional; how it was run: as §1
[8] = target: Muscarinic acetylcholine receptor M3 (Rattus norvegicus) (UniProt P08483); experiment: Displacement of [3H]-NMS from Sprague-Dawley rat muscarinic M3 receptor in submandibular gland measured after single/double washout
Sequence of Muscarinic acetylcholine receptor M3 (Rattus norvegicus) (P08483 whole entry, looked up): as the sequence (P08483 whole entry) above

Rattus norvegicus [9] = experiment: Bronchodilatory effect in it dosed Sprague-Dawley rat assessed as inhibition of CCh-induced bronchoconstriction at 15 mins to 1 hr; type: functional, organism-based
Rattus norvegicus [10] = species: Rattus norvegicus; experiment: Ratio of ID50 for effect on CCh-induced salivation in Sprague-Dawley rat to ID50 for inhibition of CCh-induced bronchoconstriction Sprague-Dawley rat
Lung = experiment: Drug uptake in it dosed Sprague-Dawley rat lung after 24 hrs; type: ADME, organism-based; details: in vivo, inhaled_or_intranasal
Rattus norvegicus [11] = experiment: Bronchodilatory effect in it dosed Sprague-Dawley rat assessed as inhibition of CCh-induced bronchoconstriction after 24 hrs; type: functional; details: read-out: ID50 (the source's name)
How it was run: (§2)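 Anaesthetised, cannulated male Sprague-Dawley rats dosed once intratracheally; 24 h later CCh (30 μg/kg) given, with bronchoconstriction (airway pressure via transducer) and salivation (net weight gain of cotton balls in oral cavity) recorded together in the same animal.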

[12] = Drug uptake in it dosed Sprague-Dawley rat submandibular gland after 24 hrs; type: ADME, organism-based; details: in vivo
Rattus norvegicus [13] = species: Rattus norvegicus; experiment: Effect on CCh-induced salivation in Sprague-Dawley rat after 24 hrs; type: ADME, organism-based; details: in vivo; how it was run: as §2

| SMILES | pKi [1] | pKi [2] | pKi [3] | also measured |
| --- | --- | --- | --- | --- |
| O=C(Nc1ccsc1-c1ccccc1)OC12CCN(CC1)CC2 | 9.34 | 10.25 | 10.02 | – |
| O=C(Nc1ccsc1-c1ccccc1)O[C@H]1CN2CCC1CC2 | 9.09 | 9.72 | 9.72 | – |
| O=C(Nc1ncoc1-c1ccccc1)O[C@H]1CN2CCC1CC2 | 7.23 | 8.01 | 8.06 | – |
| C[N+]12CCC(OC(=O)Nc3ncsc3-c3cccc(C(F)(F)F)c3)(CC1)CC2 | 7.85 | 8.74 | 8.64 | – |
| O=C(Nc1scnc1-c1ccccc1)O[C@H]1CN2CCC1CC2 | 7.41 | 7.92 | 8.06 | – |
| O=C(Nc1ccccc1-c1ccccc1)OC12CCN(CC1)CC2 | 8.42 | 9.85 | 9.49 | – |
| C[N+]12CCC(OC(=O)Nc3ncsc3-c3cccc(Cl)c3)(CC1)CC2 [listing 1 of 2 here] | 10.28 | 10.31 | 10.39 | inhibition in vivo at 0.0005 mg/kg (Rattus norvegicus [4]): 84%; inhibition in vivo at 0.0005 mg/kg (Rattus norvegicus [5]): 82%; inhibition in vivo at 0.0005 mg/kg (Rattus norvegicus [6]): 67%; inhibition in vivo at 0.0005 mg/kg (Rattus norvegicus [7]): 67% |
| O=C(Nc1ncsc1-c1ccccc1)OC12CCN(CC1)CC2 | 9.10 | – | 9.41 | – |
| O=C(Nc1sccc1-c1ccccc1)OC12CCN(CC1)CC2 | 8.85 | 9.92 | 9.48 | – |
| C[N+]12CCC(OC(=O)Nc3ncsc3-c3cccc(Cl)c3)(CC1)CC2 [listing 2 of 2 here] | – | – | – | inhibition [8]: inactive; inhibition (Rattus norvegicus [9]): Active |
| C[N+]1(C)[C@@H]2C[C@@H](OC(=O)C(O)(c3cccs3)c3cccs3)C[C@H]1[C@@H]1O[C@@H]12.O.[Br-] [TIOTROPIUM BROMIDE] | 9.82 | 9.52 | 9.80 | inhibition [8]: Active; inhibition in vivo at 0.0005 mg/kg (Rattus norvegicus [4]): 83%; inhibition in vivo at 0.0005 mg/kg (Rattus norvegicus [5]): 78%; Ratio (Rattus norvegicus [10]): 16; Drug uptake (Lung): Active; inhibition in vivo at 0.0005 mg/kg (Rattus norvegicus [6]): 59%; inhibition in vivo at 0.0005 mg/kg (Rattus norvegicus [7]): 44%; ED50 (Rattus norvegicus [11]): 0.12 µg/kg; Drug uptake [12]: Active; ID50 (Rattus norvegicus [13]): 1.9 µg/kg |
| C[N+]12CCC(OC(=O)Nc3ccsc3-c3ccccc3)(CC1)CC2 | 10.57 | 10.70 | 10.70 | inhibition in vivo at 0.0005 mg/kg (Rattus norvegicus [4]): 86%; inhibition in vivo at 0.0005 mg/kg (Rattus norvegicus [6]): 78%; inhibition in vivo at 0.0005 mg/kg (Rattus norvegicus [7]): 42% |
| O=C(O[C@H]1C[N+]2(CCCOc3ccccc3)CCC1CC2)C(O)(c1cccs1)c1cccs1.[Br-] [ACLIDINIUM BROMIDE] | – | – | – | Ratio (Rattus norvegicus [10]): 24; ED50 (Rattus norvegicus [11]): 0.4 µg/kg; ID50 (Rattus norvegicus [13]): 9.4 µg/kg |
| C[N+]12CCC(OC(=O)Nc3ncsc3-c3cccc(Cl)c3)(CC1)CC2.[Br-] | – | – | – | Ratio (Rattus norvegicus [10]): 53; Drug uptake (Lung): Active; ED50 (Rattus norvegicus [11]): 0.08 µg/kg; Drug uptake [12]: Active; ID50 (Rattus norvegicus [13]): 4.2 µg/kg |
| O=C(Nc1cscc1-c1ccccc1)OC12CCN(CC1)CC2 | 8.44 | 9.68 | 9.29 | – |
| C[N+]1(C)CCC(OC(=O)C(O)(c2ccccc2)C2CCCC2)C1.[Br-] (stereo not drawn) [GLYCOPYRRONIUM BROMIDE] | – | – | – | ED50 (Rattus norvegicus [11]): 3.4 µg/kg; inhibition (Rattus norvegicus [9]): Active |
| C[N+]12CCC(CC1)[C@@H](OC(=O)Nc1ncsc1-c1cccc(Cl)c1)C2 | 8.92 | 9.60 | 9.51 | inhibition in vivo at 0.0005 mg/kg (Rattus norvegicus [4]): 50%; inhibition in vivo at 0.0005 mg/kg (Rattus norvegicus [6]): 64%; inhibition in vivo at 0.0005 mg/kg (Rattus norvegicus [7]): 64% |
| O=C(Nc1ccsc1-c1ccccc1)O[C@@H]1CN2CCC1CC2 | 7.89 | 8.40 | 8.34 | – |
| C[N+]12CCC(OC(=O)Nc3ncsc3-c3ccccc3)(CC1)CC2 | 9.92 | 10.19 | 10.26 | inhibition in vivo at 0.0005 mg/kg (Rattus norvegicus [5]): 61% |
| C[N+]12CCC(OC(=O)Nc3ncsc3-c3ccc(F)cc3)(CC1)CC2 | 9.68 | 10.00 | 10.14 | – |
| C[N+]12CCC(CC1)[C@@H](OC(=O)Nc1ncsc1-c1ccccc1)C2 | 8.92 | 9.43 | 9.43 | inhibition in vivo at 0.0005 mg/kg (Rattus norvegicus [4]): 54%; inhibition in vivo at 0.0005 mg/kg (Rattus norvegicus [5]): 14%; inhibition in vivo at 0.0005 mg/kg (Rattus norvegicus [6]): 62%; inhibition in vivo at 0.0005 mg/kg (Rattus norvegicus [7]): 74% |
| CC(C)[N+]1(C)C2CCC1CC(OC(=O)C(CO)c1ccccc1)C2 (stereo not drawn) | – | – | – | inhibition [8]: inactive; inhibition in vivo at 0.0005 mg/kg (Rattus norvegicus [4]): 83%; inhibition in vivo at 0.0005 mg/kg (Rattus norvegicus [5]): 15%; inhibition in vivo at 0.0005 mg/kg (Rattus norvegicus [6]): 85%; inhibition in vivo at 0.0005 mg/kg (Rattus norvegicus [7]): 70% |
| C[N+]12CCC(OC(=O)Nc3ncsc3-c3cc(Cl)cc(Cl)c3)(CC1)CC2 | 9.19 | 9.92 | 9.92 | – |
| O=C(Nc1ncsc1-c1ccccc1)O[C@H]1CN2CCC1CC2 | 8.72 | 9.03 | 9.12 | – |

From ChEMBL document CHEMBL3297703, “Novel quinuclidinyl heteroarylcarbamate derivatives as muscarinic receptor antagonists” (Bioorg Med Chem, 2014)
